Assay outcomes from PubChem BioAssay.
Candida biofilm: kills Candida albicans biofilms; AID 834; actives 0.14% (n = 85,000); inhibition, % at 6 µM; C. albicans biofilm + clotrimazole, Alamar Blue;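 active = inhibition above 20%; inactive = inhibition below 20%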;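 note: preformed 24 hr biofilms exposed to compound for 48 hr; 0% = biofilm without compound and 100% = blank killed by clotrimazole plus chlorhexidine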
TNAP act mid DEA: activators of human TNAP at intermediate phosphate acceptor. activation factor at 20 µM. P05186. purified TNAP, CDP-star luminescence, 100 mM DEA, 30 min; hits give high values; scale: 0 levamisole-inhibited, 1 vehicle-only enzyme. 64,000 tested, under 10 active;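 active = activation factor of at least 2 at 20 µM, relative to controls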
Target sequence (P05186 whole entry, looked up): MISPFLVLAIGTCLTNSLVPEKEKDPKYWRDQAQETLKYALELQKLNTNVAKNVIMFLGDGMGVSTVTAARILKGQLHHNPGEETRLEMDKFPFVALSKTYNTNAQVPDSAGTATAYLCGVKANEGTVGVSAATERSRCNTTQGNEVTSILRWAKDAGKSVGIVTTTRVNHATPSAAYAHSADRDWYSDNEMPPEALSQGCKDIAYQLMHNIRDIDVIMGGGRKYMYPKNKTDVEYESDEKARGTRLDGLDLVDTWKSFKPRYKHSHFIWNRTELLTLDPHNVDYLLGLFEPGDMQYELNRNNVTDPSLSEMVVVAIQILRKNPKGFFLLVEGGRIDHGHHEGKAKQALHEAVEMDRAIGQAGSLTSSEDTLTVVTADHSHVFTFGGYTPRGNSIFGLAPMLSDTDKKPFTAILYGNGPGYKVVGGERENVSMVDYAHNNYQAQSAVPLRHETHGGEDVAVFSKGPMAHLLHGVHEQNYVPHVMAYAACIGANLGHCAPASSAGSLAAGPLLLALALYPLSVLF
MMP13 inh: inhibitors of human MMP13; actives 0.07% (n = 65,000); inhibition, % at 4 µM; AID 570; P45452; MMP-13 fTHP FRET cleavage, Mca fluorescence;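 active = inhibition above the mean of compound-free control plate wells plus 3 SD, cut at about 14% in these data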;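 note: 0% = DMSO wells and 100% = wells with reference MMP-13 inhibitor after basal subtraction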
Jurkat viability: cytotoxic compounds reducing Jurkat cell viability. Jurkat E6.1 viability, ATP luminescence, 48 h. inhibition, % at 4 µM. actives 1.2% (n = 56,000). AID 463;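 active = inhibition above the mean inhibition of all tested compounds plus 3 SD, cut at about 28% in these data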
HEK293 NFkB inh: lowers PMA/ionomycin-induced NF-kB signal in HEK293 cells. HEK-293 NF-kB luciferase reporter, luminescence. inhibition, % at 3 µM. actives 0.21% (n = 62,000);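 active = inhibition above the mean of all tested compounds plus 3 SD, cut at about 40% in these data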;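 note: 0% = stimulated DMSO wells and 100% = 10 µM reference inhibitor 5653914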
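Reagent: PMA plus ionomycin mix as NF-kB-activating stimulus. Assay system: NF-kB luciferase reporter HEK-293 cells. Technique: luminescence from luciferase substrate reagent. Incubation: 1 h compound pre-incubation, 16 h PMA/ionomycin at 37 °C. Benchmarks: DMSO only as uninhibited control, 10 µM reference inhibitor as full inhibition. Repeats: tested once.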
* hit, by the source's call; / = not tested or not shown. This excerpt belongs to a sample that is enriched for hits.

SMILES	Candida biofilm	TNAP act mid DEA	MMP13 inh	Jurkat viability	HEK293 NFkB inh
CCCOC(=O)c1[nH]c2c(c1C)C(=O)CC(c1ccc(OC)c(OC)c1)C2 (centres undefined)	11	0.9	6	/	21
CC(C)C(=O)c1cn(CC(=O)NCc2ccco2)c2ccccc12	-1	/	/	/	/
Clc1ccc(Cn2ncc3c(NCc4ccco4)ncnc32)c(Cl)c1	5	1	8	82*	18
O=c1c2[nH]c3ccc(F)cc3c2ncn1CCCn1ccnc1	1	0.9	-20	33*	19
NS(=O)(=O)c1ccc(CCNc2ncnc3sccc23)cc1	4	0.9	4	85*	29
Cc1cnc(C(=O)Nc2ccccc2F)cn1	14	/	/	/	/
Cc1cc(C)n(C(=O)CCCCCCCCC(=O)n2nc(C)cc2C)n1	7	/	/	/	/
C=CCN1C(=Nc2cccnc2)SCC1(O)c1ccc(C)cc1 (centres undefined)	1	1	7	39*	1
COc1ccc(C)cc1S(=O)(=O)Nc1ccccc1	12	/	/	/	/
CCOCCn1c(=O)c2c(nc3n2CCN3c2ccc(CC)cc2)n(C)c1=O	/	0.9	0	3	16
CCCCCCC1CCC(C(=O)NC(CCSC)C(=O)NC(C(=O)OC)C(C)C)CC1 (centres undefined)	37*	/	/	/	/
O=C(Cn1cnc2c(cnn2-c2ccc(F)cc2)c1=O)NCc1ccco1	/	0.9	-10	55*	-3
CCN(Cc1ccncc1)S(=O)(=O)c1ccc(C(C)=O)cc1	-2	0.9	5	30*	13
COc1cccc2sc(Nc3nnc(-c4cccs4)o3)nc12	5	1	-16	47*	-57
CCN(c1ccccc1)S(=O)(=O)c1ccc(OC)c(OC)c1	-2	/	/	/	/
O=C1CC(c2cccnc2)c2cc3c(cc2N1)OCCO3 (centres undefined)	2	0.9	2	-5	15
COc1ccc(-c2nnc(NC(=O)c3ccc(S(=O)(=O)N4COCC4(C)C)cc3)o2)cc1	/	0.9	4	101*	24
O=C(CSc1ccc(Cl)cc1)NCC1CCCO1 (centres undefined)	65*	/	/	/	/
Cc1nnc(-c2cnn(C)c2N)n1Cc1cccc(Cl)c1	2	/	/	/	/
CCCSc1nnc(Sc2nnnn2-c2ccccc2)s1	4	0.9	2	98*	27
C[N+]1(CC(=O)Nc2ccc(F)cc2)CCN(C(=O)c2ccco2)CC1	4	/	/	/	/
O=C(Nc1ccc(Cl)cc1)N(C1=NCCC1)c1ccc(OC(F)F)cc1	4	/	/	/	/
CS(=O)(=O)N1CCc2cc(-c3csc(NC(=O)Cc4ccccc4)n3)ccc21	0	/	/	/	/
O=C(Nc1nc(-c2ccc(S(=O)(=O)N3CCCC3)cc2)cs1)c1cccs1	1	0.8	-1	22	17
CCOc1ccc(Cl)cc1S(=O)(=O)n1cnc2ccccc21	-1	0.9	5	51*	11
SMILES	Candida biofilm	TNAP act mid DEA	MMP13 inh	Jurkat viability	HEK293 NFkB inh
CC1CCCN(c2ncnc3c2cnn3-c2ccc(Cl)cc2)C1 (centres undefined)	/	0.9	-11	-7	71*
CCCCOc1ccc(-c2ncc(Cl)cn2)cc1	3	0.8	4	-3	-18
Cc1noc(C)c1S(=O)(=O)N1CCCC(C(=O)N2CCN(C3CCCCC3)CC2)C1 (centres undefined)	6	0.9	7	7	15
COc1ccc(C2=Nn3c(nnc3-c3ccccc3OC)SC2)cc1OC	/	0.9	0	99*	47*
Cc1cc(N)n(-c2nc(-c3cccnc3)nc3ccccc23)n1	/	0.9	5	/	15
O=C(O)c1ccc(COc2ccccc2Cl)cc1	-2	0.9	3	-3	1
c1ccc(Cn2nnc3c(N4CCCCCC4)ncnc32)cc1	-1	0.9	-1	24	12
O=C(CSC1=NCCS1)Nc1ccnc2ccccc12	8	0.9	2	29*	36
CCOC(=O)c1c(C)[nH]c(C(=O)C(C)OC(=O)c2cccc(OCc3c(C)noc3C)c2)c1C (centres undefined)	4	0.9	5	4	20
CC1CN(S(=O)(=O)c2ccc(NC(=O)c3cc(-c4ccccc4O)n[nH]3)cc2)CC(C)O1 (centres undefined)	5	0.9	-3	54*	3
CCN1C(=O)/C(=C2/C=CC=CN2C)SC1=S	4	0.9	20*	-7	2
Cc1nc2sccn2c1-c1csc(NCc2ccccc2)n1	-1	1	-4	67*	29
CC1CCc2c(sc(NC(=O)CSc3ncnc4c3cnn4-c3ccccc3Cl)c2C#N)C1 (centres undefined)	2	/	/	/	/
CCOC(=O)C(C)Oc1cccc2c(=O)n(CC(=O)NCc3ccco3)ccc12 (centres undefined)	/	0.9	0	96*	26
COc1ccc(C2=Nn3c(nnc3-c3ccc(OC)cc3)SC2)cc1	0	0.9	-8	93*	25
CS(=O)(=O)N(CCc1ccccc1)CC(=O)N1CCN(c2ccc(F)cc2)CC1	2	/	/	/	/
COc1ccc2cc(C(=O)NCc3ccco3)c(=Nc3ccc(C(=O)O)cc3)oc2c1	-5	0.9	-18	4	48*
O=C(CCn1c(=O)oc2ccccc21)N1CCCCCC1	10	0.9	-2	-2	-2
COc1ccccc1CNC(=O)C(C)NS(=O)(=O)c1ccc(Br)cc1 (centres undefined)	3	/	/	/	/
Cn1c(=O)c2c(nc(NCCCO)n2Cc2cccc(Br)c2)n(C)c1=O	2	0.8	4	23	22
O=C(CCn1c(=O)oc2ccccc21)N1CCN(c2ccccc2Cl)CC1	7	0.9	1	69*	21
CCOC(=O)c1c(NC(=O)C(F)(OC)C(F)(F)F)sc(C(=O)N2CCCCC2)c1C (centres undefined)	10	0.9	2	5	20
O=S(=O)(Cc1ccccc1)c1cnc2ccccc2n1	1	/	/	/	/
O=C(Nc1cccnc1)c1c(F)c(F)c(F)c(F)c1F	23*	0.9	1	-1	7
COc1ccc(NC(=O)N2CCCC(c3nc(-c4ccc(C(C)C)cc4)no3)C2)cc1 (centres undefined)	-4	1	3	13	17
Cc1sc(NC(=O)c2ccco2)c(C(c2cccnc2)N2CCN(c3ccc(F)cc3)CC2)c1C (centres undefined)	-4	1	2	35*	12
COc1cccc2sc(Nc3nc(-c4ccccn4)cs3)nc12	/	1.1	-2	92*	-1
